{"data": "Results pooled from the literature", "PFF0160c": "Dihydroorotate dehydrogenase (quinone), mitochondrial (PFF0160c, Plasmodium falciparum, UniProt Q08210)", "PFF0160c E182D": "Dihydroorotate dehydrogenase (quinone), mitochondrial (PFF0160c, Plasmodium falciparum, UniProt Q08210, E182D)", "OPRK1": "Kappa-type opioid receptor (OPRK1, Homo sapiens, UniProt P41145)", "PROC": "Vitamin K-dependent protein C (PROC, Homo sapiens, UniProt P04070)", "note": "Compare with care: the assays were run in different laboratories."}
{"SMILES": "O=C(CCCC(=O)N1CCN(C(=O)c2cc(Cc3n[nH]c(=O)c4ccccc34)ccc2F)CC1)NCCNC(=O)C1CC2C=CC1C2 (stereo not shown)", "target": "Poly [ADP-ribose] polymerase 1 (PARP1, Homo sapiens, UniProt P09874)", "assay": "enzyme activity, inhibitor", "IC50": "10.1 nM"}
{"SMILES": "Cc1nc(Nc2ccc(S(F)(F)(F)(F)F)cc2)c2c(C)noc2n1", "target": "PFF0160c", "assay": "enzyme activity, inhibitor, absorbance", "IC50": "36 nM"}
{"SMILES": "COc1ccccc1C1CN(CCNC(=O)c2nc(C)c[nH]2)Cc2ccccc2O1 (stereo not shown)", "target": "PFF0160c", "assay": "enzyme activity, inhibitor, absorbance", "IC50": "3010 nM"}
{"SMILES": "COc1cc(Nc2ncc(F)c(Nc3ccc4c(n3)NC(=O)C(C)(C)O4)n2)cc(OC)c1OC", "target": "cGMP-specific 3',5'-cyclic phosphodiesterase (PDE5A, Homo sapiens, UniProt O76074)", "assay": "enzyme activity, inhibitor", "IC50": "316 nM"}
{"SMILES": "CN(C)S(=O)(=O)c1ccc(Sc2ccccc2)c(C(=O)N2CCCC(C(N)=O)C2)c1 (stereo not shown)", "target": "PFF0160c", "assay": "enzyme activity, inhibitor, absorbance", "IC50": "3670 nM"}
{"SMILES": "Cc1c(C2(c3cccc(C(F)(F)F)c3)CC2)c[nH]c1C(=O)NC(C)c1nc[nH]n1 (stereo not shown)", "target": "PFF0160c", "assay": "enzyme activity, inhibitor, absorbance", "IC50": "30000 nM"}
{"SMILES": "Cc1cc(Nc2ccc3c(c2)CCC3)n2ncnc2n1", "target": "PFF0160c E182D", "assay": "enzyme activity, inhibitor, absorbance", "IC50": "> 10000 nM"}
{"SMILES": "Cc1nc(NC2Cc3cc(F)c(F)cc3C2)c2c(C(F)(F)F)noc2n1", "target": "PFF0160c", "assay": "enzyme activity, inhibitor, absorbance", "IC50": "22 nM"}
{"SMILES": "CC(CCc1ccccc1)NC(C)C(O)c1ccc(O)cc1 (stereo not shown)", "target": "OPRK1", "assay": "ligand displacement, radioligand", "IC50": "4980 nM"}
{"SMILES": "CCc1nc2nc(C)cc(Nc3ccc4c(c3)OCCO4)n2n1", "target": "PFF0160c", "assay": "enzyme activity, inhibitor, absorbance", "IC50": "492 nM"}
{"SMILES": "CC[C@H]1NC(=O)[C@@H]2CSC(=N2)[C@@H](Cc2ccccc2)N(C)C(=O)[C@@H]2CCCN2C(=O)[C@H](C(C)C)N(C)C(=O)[C@H](Cc2ccccc2)OC(=O)[C@H](C)[C@@H](C)NC(=O)[C@@H]([C@@H](C)O)NC(=O)[C@@H](CC(C)C)N(C)C(=O)[C@@H]2CSC1=N2", "target": "PROC", "assay": "enzyme activity, inhibitor", "IC50": "79000 nM"}
{"SMILES": "Cc1c(Cc2ccc(C(F)(F)F)cc2F)c[nH]c1C(=O)NC(C)c1nc[nH]n1 (stereo not shown)", "target": "PFF0160c", "assay": "enzyme activity, inhibitor, absorbance", "IC50": "350 nM"}
{"SMILES": "Cc1nc(NC2CCc3cc(Cl)ccc3C2)c2c(C)noc2n1 (stereo not shown)", "target": "PFF0160c", "assay": "enzyme activity, inhibitor, absorbance", "IC50": "120 nM"}
{"SMILES": "CC(c1ccc(Cl)c(Cl)c1)c1nn2c(-c3ccccc3F)nnc2s1 (stereo not shown)", "target": "PFF0160c", "assay": "enzyme activity, inhibitor, absorbance", "IC50": "541 nM"}
{"SMILES": "Cc1c(C2(c3ccc(C(F)F)nc3)CC2)c[nH]c1C(=O)NC(C)c1nc[nH]n1 (stereo not shown)", "target": "PFF0160c", "assay": "enzyme activity, inhibitor, absorbance", "IC50": "> 30000 nM"}
{"SMILES": "CC(=O)c1c(Nc2c(C)cc(C)cc2C)oc(C)cc1=O", "target": "PFF0160c E182D", "assay": "enzyme activity, inhibitor, absorbance", "IC50": "659 nM"}
{"SMILES": "Cc1nc(Nc2ccc(C(F)(F)F)cc2)c2c(C)noc2n1", "target": "PFF0160c", "assay": "enzyme activity, inhibitor, absorbance", "IC50": "68 nM"}
{"SMILES": "Cc1nc(C(C)NC(=O)c2[nH]cc(Cc3ccc(C(F)(F)F)nc3)c2C)c[nH]1 (stereo not shown)", "target": "PFF0160c", "assay": "enzyme activity, inhibitor, absorbance", "IC50": "1300 nM"}
{"SMILES": "CCOC(=O)c1ccc(OC(=O)CCCCCN=C(N)N)cc1", "target": "PROC", "assay": "enzyme activity, inhibitor", "IC50": "1400 nM"}
{"SMILES": "O=S(=O)(O)c1nc2ccccc2[nH]1", "target": "racE (Bacillus subtilis, UniProt P94556, N75A)", "assay": "enzyme activity, inhibitor, absorbance", "IC50": "890000 nM"}
{"SMILES": "Cc1ccc(O)c([C@H](CCN(C(C)C)C(C)C)c2ccccc2)c1", "target": "OPRK1", "assay": "ligand displacement, radioligand", "IC50": "6710 nM"}
{"SMILES": "Cc1cc(C(C)NC(=O)c2[nH]cc(-c3n[nH]c4cc(C(F)(F)F)ccc34)c2C)no1 (stereo not shown)", "target": "PFF0160c", "assay": "enzyme activity, inhibitor, absorbance", "IC50": "> 100000 nM"}
{"SMILES": "CC1CN(Cc2ccc(-c3ccc(C(=O)NCC4CCCO4)cn3)cc2)CC(C)O1 (stereo not shown)", "target": "PFF0160c E182D", "assay": "enzyme activity, inhibitor, absorbance", "IC50": "3280 nM"}
{"SMILES": "Cc1nc(NC2CCc3cc(Br)ccc3C2)c2c(C)noc2n1 (stereo not shown)", "target": "PFF0160c", "assay": "enzyme activity, inhibitor, absorbance", "IC50": "530 nM"}
{"SMILES": "Cc1c(Cc2ccc(F)c(F)c2)c[nH]c1C(=O)NC(C)c1nc[nH]n1 (stereo not shown)", "target": "PFF0160c", "assay": "enzyme activity, inhibitor, absorbance", "IC50": "> 100000 nM"}
{"SMILES": "Cn1cc(-c2ccc(-n3ccc(OCc4ccc(Cl)cn4)cc3=O)cn2)cn1", "target": "PFF0160c E182D", "assay": "enzyme activity, inhibitor, absorbance", "IC50": "7020 nM"}
{"SMILES": "Cc1c(C2(c3ccc(C(F)(F)F)cc3F)CC2)c[nH]c1C(=O)NC(C)c1nc[nH]n1 (stereo not shown)", "target": "PFF0160c", "assay": "enzyme activity, inhibitor, absorbance", "IC50": "> 100000 nM"}
{"SMILES": "Cc1nc(Nc2ccc(S(F)(F)(F)(F)F)cc2)c2c(C(F)(F)F)noc2n1", "target": "PFF0160c", "assay": "enzyme activity, inhibitor, absorbance", "IC50": "43 nM"}
